Results reported in ChEMBL document CHEMBL4513216, “Probing the Open Global Health Chemical Diversity Library for Multistage-Active Starting Points for Next-Generation Antimalarials” (ACS Infect Dis, 2020).

Assay: Toxicity liver stage against HepG2, at 10uM
Assay type: cell-based
Set-up: test concentration 10 uM, cell line HepG2-A16-CD81EGFP
Details: human, HepG2-A16-CD81EGFP cells; read-out: INHIBITION
Outline: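 Uninfected HepG2-A16-CD81EGFP cells, 3 × 10^3 per well, 1536-well, plated on prespotted compound at 10 μM final, parasite-free screening media added to match infected plates; puromycin 10 μM positive, DMSO 0.5% negative; run in parallel with 48 h PbLuc assay at 37 °C, 5% CO2; viability by CellTiter-Glo luminescence, normalized to controls.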

SMILES	cytotoxicity at 10 µM [%]
c1cc(CNCCc2cn3ccccc3n2)c2c(c1)OCCCO2	15.2
COc1ccc(CN[C@@H]2CO[C@H](CNC(=O)N3CCOCC3)[C@H]2O)cc1	-1.57
COC(=O)c1ccc2nc(CO[C@H]3CN(CC4CC4)C[C@H]3F)[nH]c2c1	2.52
CC(C)NC(=O)N1CCN2C(=O)OC[C@H]2C1	4.62
O=C(CCn1cccc1)NCc1ccc(CN2CCCCCC2)o1	-5.2
CCOCCCNC(=O)C1(C)CCC(=O)N1c1ccccc1F (stereo unspecified)	-4.42
CSc1ccc(C(=O)N2CC(=O)N(CC(C)(C)C)CC(O)C2)cc1 (stereo unspecified)	8.6
O=C(O)Cc1cnc(-c2c(Cl)cccc2Cl)s1	2.84
Cc1nn(C2CCS(=O)(=O)C2)c(O)c1Cc1ccccc1 (stereo unspecified)	-44.6
O=C(CN1C(=O)c2ccccc2C1=O)N1CCOC2(CCOCC2)C1	-5.15
Cn1nc(CNC(=O)C2CCN(S(C)(=O)=O)CC2)cc1C1CC1	-2.87
Cc1nc(N2CCCC2)nc2c1CN(C(=O)N(C)C)CC2	4.29
COCCC(=O)NCC1Cn2nnc(-c3cccc(F)c3)c2CO1 (stereo unspecified)	0.0508
CCCN(CCC)c1ncc(S(=O)(=O)c2ccc(OC)cc2)c(N)n1	7.79
O=S(=O)(c1cnccc1N1CCN(CCO)CC1)N1CCOCC1	-8.49
O=C(Cn1ccc2ccc(Br)cc21)NC[C@@H]1CCCN2CCCC[C@H]12	14.7
CN(C)c1nccc(N2CCO[C@H]3CN(CC4CCOCC4)C[C@H]32)n1	-7.21
COc1ccccc1-c1cccc(C2CCCN(C3CCOCC3)C2)n1 (stereo unspecified)	5.7
CNC(=O)C1CN(C)CCN(C(=O)CCn2nnc3ccccc32)C1 (stereo unspecified)	2.71
Cc1cc(Cc2ccccc2F)cc(C2CCCNC2)n1 (stereo unspecified)	0.00505
O=C(C[S+]([O-])Cc1csc(C2CCCC2)n1)NC1CCCC1 (stereo unspecified)	-38.2
CCOC(C)C(=O)NCc1cccc(CN2CCCCCC2)c1 (stereo unspecified)	15.5
CC(C)OCCS(=O)(=O)N1CCN(Cc2ccco2)CC1	-11.3

SMILES	cytotoxicity at 10 µM [%]
COc1ccc2c(c1)CCCN(C(=O)NCC1CCCO1)C2 (stereo unspecified)	1.06
Cc1ccc(C(=O)NCC(O)c2ccc(Cl)s2)c(=O)[nH]1 (stereo unspecified)	-20.7
CCC(C)C(=O)N(Cc1ccccn1)C1CC1 (stereo unspecified)	-44.5
COCCCN(C)S(=O)(=O)c1ccc(Cl)cc1C#N	-38
CCN(CC)c1ccc(CNC(=O)c2cnc(C)cn2)cn1	6.21
CN(C)C(C)(C)CNCc1c[nH]nc1-c1cc2ccccc2o1	-3.6
Cc1cc(S(=O)(=O)N2CCCc3ccccc32)sc1C(=O)O	-13.5
CCSc1cc(C(=O)NCCc2nnc(-c3ccco3)[nH]2)ccn1	6.14
COC(=O)c1ccoc1CN(C)Cc1ccccc1	3.3
Cc1ccc(C(=O)N(C)Cc2ccc(Br)s2)c(=O)[nH]1	5.02
Cn1ccnc1COc1ccc(CSc2nnnn2C2CC2)cc1	-0.146
Cc1noc(C)c1CN(Cc1ccccc1)C(C)CN1CCOCC1 (stereo unspecified)	7.97
CC(=O)N(C)c1nc(CN2CCN(Cc3nccn3C)CC2)cs1	8.82
Cc1ccc2c(c1)C(NCc1ncnn1C)CC2 (stereo unspecified)	6.32
CN1CCC(CNC(=O)c2ccc(O)nc2)c2ccccc21 (stereo unspecified)	13.9
CCN1CCN(CCCNC(=O)c2cc3ccc(C)cc3nc2C)CC1	5.33
CCc1c(C)nc2ccccc2c1N1CCC(NC(C)=O)CC1	11.2
COc1ccnc(NC(=O)CSCc2cccnc2)c1	-47.2
Cc1ncsc1C(=O)N(C)Cc1ccc(Br)o1	-39.3
CCN(CC)C(=O)CN(C)Cc1nc2c(cnn2C)c(=O)[nH]1	-0.958
O=S(=O)(c1ccccc1)N1CCCN(CCCn2ccnc2)CC1	-9.17
O=C(NCCCn1ccnc1)N1CCCC1c1ccncc1 (stereo unspecified)	25.4
Cc1cccc(C(=O)N(C)Cc2cc(Br)cs2)n1	-5.1

SMILES	cytotoxicity at 10 µM [%]
CS(=O)(=O)NCc1nnc2n1CCN(Cc1ccccn1)C2	-75.5
CCOCC1CN(Cc2cnn(C)c2)Cc2ncn(C)c21 (stereo unspecified)	-79.2
CS(=O)(=O)N1CCC(c2nnc3ccc(C(=O)NC4CCC4)cn23)C1 (stereo unspecified)	3.6
CN(C)C(=O)COC1COC2(CCN(S(C)(=O)=O)CC2)C1 (stereo unspecified)	-1.08
Nc1ccnc(N2C[C@H](O)[C@@H](N3CCN(c4ccccn4)CC3)C2)n1	6.7
CN(C)Cc1csc(-c2nccn2Cc2ccc(C(=O)O)cc2)c1	-1.3
Cc1ncc2c(c1CNC(=O)C1(C)CCCCO1)CCNC2 (stereo unspecified)	-27.9
FC(F)(F)c1ccc(-c2n[nH]c3c2CN(CC2CCOC2)CC3)cc1 (stereo unspecified)	-52.1
CCC[C@@H]1CN(Cc2ccc(C(F)(F)F)nc2)C[C@H]1C(=O)O	0.425
O=S(=O)(N1CCOCC1)N1CCOC(CCCc2ccccc2)C1 (stereo unspecified)	-8.79
Cc1cccc2c1nc(CCO)n2-c1ccc(C(=O)N2CCOCC2)o1	3.69
CCSCCNC(=O)Nc1cc(C(=O)N2CCOCC2)ccc1Cl	-55.2
CSCc1noc(CN2CCCCC2CCc2ccc(O)cc2)n1 (stereo unspecified)	-1.58
CCc1[nH]c2c(CNc3nccc(N)n3)cc(C)cc2c1C	3.4
O=C(O)[C@@H]1CN(Cc2ccc(-c3cc[nH]n3)s2)C[C@H]1C1CC1	5.13
CSCC(=O)N1CCc2nc(C)nc(NCc3ccccc3)c2CC1	1.69
CC1=CCN(S(=O)(=O)c2cccc(C(=O)N3CCOCC3)c2)CC1	4.9
COC(=O)c1ccc(N2CCN(C(=O)c3ccc(=O)n(C)c3)CC2)cc1	-43.9
CNCCCNc1nc(C2CCCC2)nc2c1cnn2C	6.63
CCN(Cc1nc(COC)no1)Cc1cccnc1NC(=O)C(C)(C)C	-47.9
CCOc1ccc(CC(=O)N2CCCC2c2cc(C)on2)cc1 (stereo unspecified)	-46
c1ccc(CCNc2ncnc3c2CCN(Cc2c[nH]cn2)CC3)cc1	3.16
N#Cc1ccnc(N2CCC(c3nccn3Cc3cscn3)CC2)c1	-12.4

SMILES	cytotoxicity at 10 µM [%]
CS(=O)(=O)NCc1cc2n(n1)CCCN(Cc1cccc(C#N)c1)C2	-8.33
COc1ccccc1OC1CCN(Cc2cnc(N(C)C)nc2)CC1	-10.9
CNc1cc(CNC(=O)c2ccccn2)nc(-c2ccncc2)n1	-2.63
O=C(c1cccs1)N1CCC(O)(CN2CCc3ccccc3C2)C1 (stereo unspecified)	1.49
COc1cnc(C2(O)CCN(C(=O)c3ccncc3)CC2)c(OC)n1	-4.38
CN(C)CC(=O)N1C[C@@H]2CC[C@H](Oc3ccccc3Cl)[C@@H]2C1	3.22
c1cc(CN2CCCC2c2noc(C3CC3)n2)on1 (stereo unspecified)	-0.628
CNS(=O)(=O)c1ccc(CNC(=O)c2cccc(C)n2)cc1	7.17
CC(C(=O)N1CCCCCC1)N1CCN(Cc2nccn2C)CC1 (stereo unspecified)	-5.28
CC(C)(O)CN1CCN(C(=O)c2ccc(Cl)c3cccnc23)CC1	-9.19
COC(=O)NCCC(=O)NC(C)Cc1cccc(Br)c1 (stereo unspecified)	-15.8
Cn1cc(CCC(=O)N2CCCN(c3ncccc3C#N)CC2)cn1	2.88
CC(C)(C)c1n[nH]c(C2CN(CCc3cccs3)CCO2)n1 (stereo unspecified)	-7.36
Cc1cnn(C2CN(CC(=O)Nc3cccnc3)C2)c1	-8.11
COc1nc(C)cc(C)c1CNC(=O)N(C)Cc1cnn(C)c1	-4.64
OCCn1cc(CN2CCN(CCOc3ccccc3)CC2)cn1	-8.43
CCc1nccn1C1CCCN(C(=O)CCc2nccs2)C1 (stereo unspecified)	-14.3
COc1ccccc1N1CCC(CNCc2cccc(O)c2)C1 (stereo unspecified)	-9.04
CN(C)c1cc2c(nn1)CCN(C(=O)Cc1noc3ccccc13)C2	-10.7
CCOc1ccccc1C(CC(=O)Nc1ccccc1F)NC(C)=O (stereo unspecified)	-15.4
c1cc(CNCC2CNc3ccnn3C2)cc(N2CCCCC2)n1 (stereo unspecified)	6.91
COCCOc1ccccc1C(=O)N1CCCCC1c1nccs1 (stereo unspecified)	0.642
O=C(COCc1ccccc1)N1CCCC(n2cncn2)C1 (stereo unspecified)	-8.6

SMILES	cytotoxicity at 10 µM [%]
CC(O)(CN1CCC2(CC1)OCCO2)c1cccc(C(F)(F)F)c1 (stereo unspecified)	-9.21
CC(=O)N1CCN(C(=O)CN2CCc3c(ncn3C3CC3)C2)CC1	3.3
COC(=O)COc1cccc(NS(=O)(=O)c2cc(C(=O)O)cs2)c1	-5.25
CS(=O)(=O)NCc1cncc2c1CCN(C(=O)N1CCCC1)C2	12.8
COC1COC2(CCN(Cc3ccccc3C)CC2)C1 (stereo unspecified)	2.84
c1ccc(N2CCCC3(CCN(Cc4ccsc4)C3)C2)nc1 (stereo unspecified)	-14
CCOCC1CN(C)Cc2cnn(CC3CCCC3)c21 (stereo unspecified)	-9.7
Cc1cnc(N2CC[C@H]3[C@@H]2CCC(=O)N3c2cccnc2)nc1	-0.298
CNC(=O)C1Cn2ccnc2C2(CCN(Cc3ccncc3)CC2)O1 (stereo unspecified)	-74.9
Cn1cnc2c1C(COCC1CCOCC1)CN(Cc1ccccn1)C2 (stereo unspecified)	-78.2
Cc1nc(N2CCOCC2)nc2c1COCC21CCN(CC2CC2)C1 (stereo unspecified)	-116
CS(=O)(=O)N[C@@H]1CN(C(=O)c2ccccn2)[C@@H]2CCCO[C@@H]21	4.3
O=C(NC1CC1)C1=CC2(CCN(CC3CC3)CC2)c2ccccc21	3.11
Cc1ccc(CN2CC[C@]3(C[C@H](OCc4ccccn4)CO3)C2)o1	-0.617
CN(Cc1ccco1)[C@@H]1CN(C(=O)C2CCOCC2)C[C@@H]2CCCO[C@@H]21	3.48
COCCN1CCN(Cc2c(C)noc2C)Cc2cccnc21	-70.1
Cc1ccc2c(n1)N(Cc1ccncc1)CCN(S(C)(=O)=O)C2	-77.2
O=C(c1cnccn1)N1CCCC2(COCCN(CC3CC3)C2)C1 (stereo unspecified)	1.39
Cc1cnc(NS(=O)(=O)c2ccccc2)s1	-2.56
